Assay results published in ChEMBL document CHEMBL3243953, “5-Aryl-1,5-dihydro-2H-1,4-benzodiazepin-2-one derivatives as antianxiety agents” (J Med Chem, 1977).

Legend:
Mus musculus [1] = assay: Anticonvulsant activity in po dosed mouse assessed as inhibition of pentylene-tetrazole-induced convulsion; format: functional
How it was run: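 Antagonism of pentylenetetrazole-induced convulsions in orally dosed mice, used as a measure of tranquilizing activity; ED50 (mg/kg) reported.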

Mus musculus [2] = assay: Muscle relaxant activity in po dosed mouse assessed as muscle relaxation by rotarod test; format: functional
How it was run: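 Rotarod performance test in mice after oral dosing, used as a measure of muscle relaxant activity; result expressed as ED50 (mg/kg).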

Mus musculus [3] = assay: Anticonvulsant activity in po dosed mouse by maximal electroshock test; format: functional
How it was run: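 Maximal electroshock test in mice after oral dosing, used as a measure of anticonvulsant activity; ED50 (mg/kg) reported.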

[4] = Acute toxicity in po dosed mouse; format: organism-based; conditions: in vivo
How it was run: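 Mice dosed orally; acute toxicity expressed as LD50 (mg/kg), calculated by the Bliss method.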

| SMILES | ED50 (Mus musculus [1]) [mg/kg] | ED50 (Mus musculus [2]) [mg/kg] | ED50 (Mus musculus [3]) [mg/kg] | LD50 [4] [mg/kg] |
| --- | --- | --- | --- | --- |
| CC(=O)OC1(c2ccccc2)c2cc([N+](=O)[O-])ccc2NC(=O)CN1[N+](=O)[O-] (stereo unspecified) | 58 | > 100 | > 100 | > 1000 |
| COC1(c2ccccc2)c2cc(Cl)ccc2NC(=O)CN1[N+](=O)[O-] (stereo unspecified) | > 100 | > 100 | > 100 | > 1000 |
| COC1(c2ccccc2)c2cc([N+](=O)[O-])ccc2NC(=O)CN1[N+](=O)[O-] (stereo unspecified) | 13 | > 100 | > 100 | > 1000 |
| COC1(c2ccccc2)N=CC(=O)N(C)c2ccc(Cl)cc21 (stereo unspecified) | 0.7 | 27.5 | 53 | > 1000 |
| COC1(c2ccccc2)N=CC(=O)N(C)c2ccc([N+](=O)[O-])cc21 (stereo unspecified) | 0.7 | 5.2 | 76 | 750 |
| COC1(c2ccccc2)c2cc(Cl)ccc2N(C)C(=O)CN1[N+](=O)[O-] (stereo unspecified) | > 100 | > 100 | > 100 | > 1000 |
| COC1(c2ccccc2)N=CC(=O)Nc2ccc(Cl)cc21 (stereo unspecified) | 1.6 | 28.1 | > 100 | > 1000 |
| COC1(c2ccccc2)N=CC(=O)Nc2ccc([N+](=O)[O-])cc21 (stereo unspecified) | 1.4 | 19.1 | > 100 | > 1000 |
| O=C1Nc2ccc(Cl)cc2C(c2ccccc2)=NC1OCCO (stereo unspecified) | 36 | > 100 | > 100 | > 1000 |
| O=C1Nc2ccc([N+](=O)[O-])cc2C(c2ccccc2)=NC1OCCO (stereo unspecified) | 9.2 | > 100 | > 100 | > 1000 |
| O=C1Nc2ccc(Cl)cc2C(c2ccccc2)=NC1OCCCl (stereo unspecified) | 13 | > 100 | > 100 | > 1000 |
| O=C1Nc2ccc([N+](=O)[O-])cc2C(c2ccccc2)=NC1OCCCl (stereo unspecified) | 9.2 | > 100 | > 100 | > 1000 |
| O=C1Nc2ccc(Cl)cc2C(c2ccccc2)=NC1NO (stereo unspecified) | 32 | > 100 | > 100 | > 1000 |
| N#CC1N=C(c2ccccc2)c2cc(Cl)ccc2NC1=O (stereo unspecified) | 14 | > 100 | > 100 | > 1000 |
| N#CC1N=C(c2ccccc2)c2cc([N+](=O)[O-])ccc2NC1=O (stereo unspecified) | > 100 | > 100 | > 100 | > 1000 |
| NC1N=C(c2ccccc2)c2cc(Cl)ccc2NC1=O (stereo unspecified) | 85 | > 100 | > 100 | > 1000 |
| CNC1=NC(c2ccccc2)c2cc([N+](=O)[O-])ccc2N(C)C1=O (stereo unspecified) | > 100 | > 100 | > 100 | > 1000 |
| CN1C(=O)CN=C(c2ccccc2)c2cc(Cl)ccc21 [DIAZEPAM] | 1.2 | 14.4 | 62.2 |  |
